# Laboratory results published in ChEMBL document CHEMBL1221227, “Nanomolar potency pyrimido-pyrrolo-quinoxalinedione CFTR inhibitor reduces cyst size in a polycystic kidney disease model” (J Med Chem, 2009).
# Active and inactive are the calls of the source. The rule behind the calls is not given here.
# Assays:
# [1] = target: T1, Cystic fibrosis transmembrane conductance regulator (Homo sapiens, UniProt P13569); assay: Inhibition of human CFTR expressed in rat FRT cells coexpressing halide indicator YFP-H148Q assessed as inhibition of halide influx at 5 uM preincubated for 15 mins by FLIPR; assay type: cell-based
# Procedure, shortened: (§1)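 FRT cells coexpressing human CFTR and YFP halide sensor, assayed 48 h after plating at confluence. After PBS washes, CFTR activated with 5 µM forskolin, 100 µM IBMX and 25 µM apigenin. Compound added 5 min later and incubated 15 min. Fluorescence read 2 s baseline, then 10 s after iodide-substituted PBS addition. Initial iodide influx rate obtained by nonlinear regression.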
# Target sequence in this assay (P13569 whole entry, looked up): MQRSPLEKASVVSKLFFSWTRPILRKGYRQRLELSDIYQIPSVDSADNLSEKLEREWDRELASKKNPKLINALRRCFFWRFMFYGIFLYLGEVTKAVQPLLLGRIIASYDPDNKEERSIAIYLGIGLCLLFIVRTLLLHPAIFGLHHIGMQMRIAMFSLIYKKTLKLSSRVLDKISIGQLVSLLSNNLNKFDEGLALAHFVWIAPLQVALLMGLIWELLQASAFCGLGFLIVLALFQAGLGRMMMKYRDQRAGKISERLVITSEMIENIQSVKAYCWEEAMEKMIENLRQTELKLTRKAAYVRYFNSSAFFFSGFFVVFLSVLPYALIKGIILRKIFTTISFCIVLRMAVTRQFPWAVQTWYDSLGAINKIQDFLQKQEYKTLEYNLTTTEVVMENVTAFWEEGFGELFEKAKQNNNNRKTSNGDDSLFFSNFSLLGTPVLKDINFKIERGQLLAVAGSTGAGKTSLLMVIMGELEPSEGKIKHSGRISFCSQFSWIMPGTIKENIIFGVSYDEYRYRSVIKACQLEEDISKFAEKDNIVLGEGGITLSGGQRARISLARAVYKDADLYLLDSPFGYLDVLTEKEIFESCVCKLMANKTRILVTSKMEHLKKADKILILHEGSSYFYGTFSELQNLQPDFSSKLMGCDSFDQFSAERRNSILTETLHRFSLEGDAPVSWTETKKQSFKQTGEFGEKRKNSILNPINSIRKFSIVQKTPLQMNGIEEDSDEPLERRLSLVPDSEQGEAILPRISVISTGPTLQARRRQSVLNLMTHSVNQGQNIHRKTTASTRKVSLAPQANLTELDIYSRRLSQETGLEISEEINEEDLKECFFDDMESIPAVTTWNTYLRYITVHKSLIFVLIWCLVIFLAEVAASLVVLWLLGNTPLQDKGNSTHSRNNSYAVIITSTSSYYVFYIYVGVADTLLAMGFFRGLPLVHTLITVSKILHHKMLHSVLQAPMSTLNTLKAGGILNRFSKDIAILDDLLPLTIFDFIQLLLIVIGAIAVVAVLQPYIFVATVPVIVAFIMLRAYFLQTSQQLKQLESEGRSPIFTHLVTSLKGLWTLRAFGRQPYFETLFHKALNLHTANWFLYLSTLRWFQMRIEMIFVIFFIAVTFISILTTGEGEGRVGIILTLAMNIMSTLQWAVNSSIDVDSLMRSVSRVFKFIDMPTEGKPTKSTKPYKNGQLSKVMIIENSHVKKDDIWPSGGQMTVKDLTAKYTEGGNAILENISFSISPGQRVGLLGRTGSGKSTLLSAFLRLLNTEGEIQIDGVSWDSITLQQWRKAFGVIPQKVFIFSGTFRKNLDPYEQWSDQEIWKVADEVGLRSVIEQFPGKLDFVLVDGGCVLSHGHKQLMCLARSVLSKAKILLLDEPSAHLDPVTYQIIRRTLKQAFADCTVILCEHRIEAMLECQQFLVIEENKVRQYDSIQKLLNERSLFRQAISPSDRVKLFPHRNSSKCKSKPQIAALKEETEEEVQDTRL
# [2] = target: T1, Cystic fibrosis transmembrane conductance regulator; assay: Inhibition of human CFTR expressed in rat FRT cells coexpressing halide indicator YFP-H148Q assessed as inhibition of halide influx at 25 uM preincubated for 15 mins by FLIPR; assay type: cell-based; procedure, shortened: as §1
# Target sequence in this assay (P13569 whole entry, looked up): as above
# Kidney [3] = assay: Reduction in size of preformed cysts in 8-Br-cAMP treated embryonic mouse kidney organ culture model of polycystic kidney disease by transmission light microscopy; assay type: functional, tissue-based
# Procedure, shortened: (§2)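 E13.5 mouse metanephroi in defined organ-culture medium with 100 µM 8-Br-cAMP, changed every 12 h, 37 °C. Compound (5 µM) added at day 3 to kidneys with preformed cysts. Cyst area fraction by transmission light microscopy at day 5, six kidneys, SE.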
# [4] = target: T1, Cystic fibrosis transmembrane conductance regulator; conditions: Epithelial cell, 10 uM
# Target sequence in this assay (P13569 whole entry, looked up): as above
# Kidney [5] = assay: Reduction in cyst expansion in 8-Br-cAMP treated embryonic mouse kidney organ culture model of polycystic kidney disease by transmission light microscopy; assay type: functional, tissue-based
# Procedure, shortened: (§3)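 E13.5 mouse metanephroi cultured on porous inserts in defined DMEM/Ham's F-12 (insulin, transferrin, selenium, prostaglandin E, T3) at 37 °C. Medium with 100 µM 8-Br-cAMP, with or without compound, replaced every 12 h. After 4 days, cyst area fraction measured by transmission light microscopy (SE, 6–8 kidneys), or paraffin sections H&E-stained (three kidneys per condition).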
# Kidney [6] = assay: Reduction in cyst size in 8-Br-cAMP treated embryonic mouse kidney organ culture model of polycystic kidney disease by hematoxylin and eosin staining after 4 days; assay type: functional, tissue-based; procedure, shortened: as §3
# CHO-K1 [7] = assay: Effect on forskolin-induced cAMP production in CHOK1 cells at 10 uM; assay type: functional, cell-based; conditions: Cricetulus griseus
# Procedure, shortened: (§4)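 cAMP measured in CHO-K1 cells under basal conditions and after 20 µM forskolin, with or without compound at 10 µM; SE, n = 4.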
# [8] = target: T1, Cystic fibrosis transmembrane conductance regulator; assay: Inhibition of human CFTR expressed in rat FRT cells assessed as inhibition of CPT-cAMP-induced apical membrane current in presence of transepithelial chloride gradient and basolateral membrane permeabilization with amphotericin B by short-circuit current analysis; assay type: cell-based
# Procedure, shortened: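 FRT cells stably coexpressing human wild-type CFTR, mounted in Ussing chambers. Apical 75 mM NaCl/75 mM Na gluconate, basolateral 150 mM NaCl (pH 7.3), basolateral membrane permeabilized with 250 µg/mL amphotericin B, air-bubbled, 37 °C. CFTR activated by 100 µM CPT-cAMP, then increasing inhibitor concentrations added cumulatively. Apical current recorded continuously; dose–response, SE n = 4.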
# Target sequence in this assay (P13569 whole entry): as the sequence (P13569 whole entry, looked up) above
# [9] = target: T1, Cystic fibrosis transmembrane conductance regulator; assay: Inhibition of CFTR in nonpermeabilized human bronchial epithelial cells assessed as inhibition of forskolin and IBMX-induced chloride current at by short-circuit current analysis; assay type: cell-based, Epithelial cell
# Procedure, shortened: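 Ussing chamber short-circuit current in nonpermeabilized primary human bronchial epithelial cells on inserts; Krebs-bicarbonate both sides, bubbled with 5% CO2 in air, 37 °C. CFTR maximally activated by 10 µM forskolin plus 100 µM IBMX, then inhibitor added; current recorded continuously with voltage clamp.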
# Target sequence in this assay (P13569 whole entry): as the sequence (P13569 whole entry, looked up) above
# CHO-K1 [10] = assay: Effect on basal cAMP production in CHOK1 cells at 10 uM; assay type: functional, cell-based; conditions: Cricetulus griseus; procedure, shortened: as §4
# Kidney [11] = assay: Inhibition of cyst formation in 8-Br-cAMP treated embryonic mouse kidney organ culture model of polycystic kidney disease at 0.5 uM by transmission light microscopy; assay type: functional; procedure, shortened: as §3
# Kidney [12] = assay: Inhibition of cyst formation in 8-Br-cAMP treated embryonic mouse kidney organ culture model of polycystic kidney disease at 5 uM by transmission light microscopy; assay type: functional, tissue-based; procedure, shortened: as §3
# Epithelial cell [13] = assay: Inhibition of calcium-activated chloride channel in CFTR deficient human bronchial epithelial cells assessed as inhibition of UTP-induced chloride current at 20 uM; assay type: cell-based
# Procedure, shortened: (§5)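 Ussing-chamber short-circuit current in cystic fibrosis (CFTR-deficient) human bronchial epithelial cells, Krebs-bicarbonate both sides, 5% CO2 in air, 37 °C. ENaC blocked with 10 µM amiloride. Calcium-activated chloride channels stimulated with 100 µM UTP, compound added as indicated.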
# [14] = target: T1, Cystic fibrosis transmembrane conductance regulator; conditions: T84, 10 uM
# Target sequence in this assay (P13569 whole entry, looked up): as above
# Epithelial cell [15] = assay: Inhibition of calcium-activated chloride channel in CFTR deficient human bronchial epithelial cells assessed as inhibition of UTP-induced chloride current at 10 uM; assay type: cell-based; procedure, shortened: as §5
# [16] = target: T1, Cystic fibrosis transmembrane conductance regulator; conditions: FRT, 0.5 uM
# Target sequence in this assay (P13569 whole entry, looked up): as above
# Kidney [17] = assay: Inhibition of cyst formation in 8-Br-cAMP treated embryonic mouse kidney organ culture model of polycystic kidney disease at 2.5 uM by transmission light microscopy; assay type: functional, tissue-based
# Procedure, shortened: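 E13.5 mouse metanephroi cultured on porous inserts in defined DMEM/Ham's F-12 (insulin, transferrin, selenium, prostaglandin E, T3) at 37 °C. Medium with 100 µM 8-Br-cAMP, with or without inhibitor, replaced every 12 h. After 4 days, transmission light micrographs scored as fractional kidney area occupied by cysts (6–8 kidneys, SE).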
# Kidney [18] = assay: Reduction in fluid accumulation in 3 days 8-Br-cAMP treated embryonic mouse kidney organ culture model of polycystic kidney disease at 5 uM after 1 or 2 days by transmission light microscopy; assay type: functional, tissue-based; procedure, shortened: as §2
# [19] = target: T1, Cystic fibrosis transmembrane conductance regulator; assay: Inhibition of CFTR
# Procedure, shortened: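 Ussing-chamber apical membrane current in CFTR-expressing FRT cells under a chloride gradient: apical 75 mM NaCl/75 mM Na gluconate, basolateral 150 mM NaCl, pH 7.3. Basolateral membrane permeabilized with 250 µg/mL amphotericin B, air-bubbled, 37 °C. CFTR activated by 100 µM CPT-cAMP, then compound added at increasing concentrations. Dose–response, SE n = 4.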
# Target sequence in this assay (P13569 whole entry): as the sequence (P13569 whole entry, looked up) above
Compound,inhibition [1] [%],inhibition [2] [%],other results
Cn1c(=O)c2c(-c3ccccc3)n3c(c2n(C)c1=O)C(c1ccccc1F)Nc1ccccc1-3 (stereo unspecified),61,81,–
Cc1ccc(C2Nc3ccccc3-n3c(-c4ccccc4)c4c(=O)n(C)c(=O)n(C)c4c32)o1 (stereo unspecified),87,97,Activity (Kidney [3]): Active; inhibition [4]: 100%; Activity (Kidney [5]): Active; inhibition (Kidney [6]): Active; Activity (CHO-K1 [7]): inactive; IC50 [8]: 90 nM; IC50 [9]: < 1000 nM; Activity (CHO-K1 [10]): inactive; inhibition at 0.5 µM (Kidney [11]): 60%; Activity (Kidney [12]): Active; Activity (Epithelial cell [13]): inactive; inhibition [14]: 100%; Activity (Epithelial cell [15]): inactive; inhibition [16]: 65%; inhibition (Kidney [17]): Active; inhibition (Kidney [18]): Active
Cn1c(=O)c2c(-c3ccccc3)n3c(c2n(C)c1=O)C(c1cccc(F)c1F)Nc1ccccc1-3 (stereo unspecified),72,93,–
Cc1ccccc1-c1c2c(=O)n(C)c(=O)n(C)c2c2n1-c1ccccc1NC2c1ccccc1 (stereo unspecified),51,97,–
O=C(O)c1ccc(/C=C2\SC(=S)N(c3cccc(C(F)(F)F)c3)C2=O)cc1,–,–,IC50 [19]: 300 nM
COc1cccc(C2Nc3ccccc3-n3c(-c4cccc(C)c4)c4c(=O)n(C)c(=O)n(C)c4c32)c1 (stereo unspecified),73,98,–
COc1cccc(C2Nc3ccccc3-n3c(-c4ccccc4C)c4c(=O)n(C)c(=O)n(C)c4c32)c1 (stereo unspecified),62,94,–
Cc1ccc(C2Nc3ccccc3-n3c(-c4ccccc4C)c4c(=O)n(C)c(=O)n(C)c4c32)o1 (stereo unspecified),86,97,–
Cn1c(=O)c2c(-c3ccccc3)n3c(c2n(C)c1=O)C(c1ccc(O)cc1)Nc1ccccc1-3 (stereo unspecified),64,86,–
Cc1ccc(C2Nc3cc(C)c(C)cc3-n3c(-c4ccccc4F)c4c(=O)n(C)c(=O)n(C)c4c32)o1 (stereo unspecified),80,87,–
Cc1cccc(-c2c3c(=O)n(C)c(=O)n(C)c3c3n2-c2ccccc2NC3c2cccc(F)c2)c1 (stereo unspecified),53,93,–
Cc1cc2c(cc1C)-n1c(-c3ccccc3)c3c(=O)n(C)c(=O)n(C)c3c1C(c1ccc(O)cc1)N2 (stereo unspecified),80,99,–
COc1cc(O)ccc1C1Nc2ccccc2-n2c(-c3ccccc3)c3c(=O)n(C)c(=O)n(C)c3c21 (stereo unspecified),5,56,–
Cn1c(=O)c2c(-c3ccccc3)n3c(c2n(C)c1=O)C(c1cccc([N+](=O)[O-])c1)Nc1ccccc1-3 (stereo unspecified),60,90,–
COc1cccc(C2Nc3ccccc3-n3c(-c4ccccc4F)c4c(=O)n(C)c(=O)n(C)c4c32)c1 (stereo unspecified),62,97,–
Cc1ccccc1-c1c2c(=O)n(C)c(=O)n(C)c2c2n1-c1ccccc1NC2c1cccc([N+](=O)[O-])c1 (stereo unspecified),64,96,–
Cc1cccc(-c2c3c(=O)n(C)c(=O)n(C)c3c3n2-c2ccccc2NC3c2ccc(C)o2)c1 (stereo unspecified),82,98,–
Cn1c(=O)c2c(-c3ccccc3)n3c(c2n(C)c1=O)C(c1ccccc1)Nc1ccccc1-3 (stereo unspecified),61,92,–
Cc1ccc(C2Nc3cc(C)c(C)cc3-n3c(-c4ccccc4)c4c(=O)n(C)c(=O)n(C)c4c32)o1 (stereo unspecified),84,90,–
Cc1cccc(-c2c3c(=O)n(C)c(=O)n(C)c3c3n2-c2ccccc2NC3c2ccccc2F)c1 (stereo unspecified),67,80,–
COc1cccc(C2Nc3ccccc3-n3c(-c4ccccc4)c4c(=O)n(C)c(=O)n(C)c4c32)c1 (stereo unspecified),63,86,–
Cc1cccc(-c2c3c(=O)n(C)c(=O)n(C)c3c3n2-c2ccccc2NC3c2cccc([N+](=O)[O-])c2F)c1 (stereo unspecified),61,94,–
Cn1c(=O)c2c(-c3ccccc3F)n3c(c2n(C)c1=O)C(c1cccc(Cl)c1)Nc1ccccc1-3 (stereo unspecified),70,98,–
Cc1cccc(-c2c3c(=O)n(C)c(=O)n(C)c3c3n2-c2ccccc2NC3c2ccc(O)cc2)c1 (stereo unspecified),71,94,–
Cc1cccc(C2Nc3ccccc3-n3c(-c4ccccc4C)c4c(=O)n(C)c(=O)n(C)c4c32)c1 (stereo unspecified),46,100,–
O=C(CNc1ccc2ccccc2c1)N/N=C/c1cc(Br)c(O)c(Br)c1O,–,–,IC50 [19]: 5000 nM
